Measurements from ChEMBL document CHEMBL1147349, “Bisamides from Aglaia species: structure analysis and potential to reverse drug resistance with cultured cells” (1993).
Converted amounts (≈) assume the structure as drawn.

Assays:
Type in all cases: functional
[1] = Cytotoxicity against human BCA1 cells; settings: read-out: ED50 (the source's name)
Outline: (§1)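 Human cancer cell lines were cultured with the test compounds at concentrations up to 20 µg/ml. The read-out was cell survival, expressed as ED50.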

[2] = Cytotoxicity against vinblastine-resistant human KBV1 cells; settings: KB-V1, read-out: ED50 (the source's name)
Outline: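 KB-V1 cells are routinely maintained in vinblastine (1 µg/ml) to keep the drug-resistant phenotype. For this test they were cultured with the test compounds without vinblastine, at concentrations up to 20 µg/ml. The read-out was cell survival, expressed as ED50.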

SK-MEL-2 = assay: Cytotoxicity against human SK-MEL-2 cells; settings: read-out: ED50 (the source's name); outline: as §1
A-431 = assay: Cytotoxicity against human A431 cells; settings: read-out: ED50 (the source's name); outline: as §1
LNCaP = assay: Cytotoxicity against human LNCAP cells; settings: read-out: ED50 (the source's name); outline: as §1
[3] = Cytotoxicity against human LUC1 cells; settings: read-out: ED50 (the source's name); outline: as §1
[4] = Cytotoxicity against human Col1 cells; settings: read-out: ED50 (the source's name); outline: as §1
KB = assay: Cytotoxicity against human KB cells; settings: read-out: ED50 (the source's name); outline: as §1
HT-1080 = assay: Cytotoxicity against human HT1080 cells; settings: read-out: ED50 (the source's name); outline: as §1
[5] = Cytotoxicity against vinblastine-resistant human KBV1 cells by dose-response study in presence of 1 ug/ml vinblastine; settings: KB-V1, read-out: ED50 (the source's name)
Outline: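 The resistant KB-V1 line, normally kept in vinblastine (1 µg/ml), was exposed to the test compounds up to 20 µg/ml. Vinblastine at 1 µg/ml was present in the culture medium during treatment. The read-out was cell survival, expressed as ED50.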

ZR-75-1 = assay: Cytotoxicity against human ZR-75-1 cells; settings: read-out: ED50 (the source's name); outline: as §1

| Structure (SMILES) | EC50 [1] | EC50 [2] | EC50 (SK-MEL-2) | EC50 (A-431) | EC50 (LNCaP) | EC50 [3] | EC50 [4] | EC50 (KB) | EC50 (HT-1080) | EC50 [5] | EC50 (ZR-75-1) |
| --- | --- | --- | --- | --- | --- | --- | --- | --- | --- | --- | --- |
| CC[C@H](C)C(=O)N[C@@H]1CCCN1C(=O)/C=C/c1ccccc1 | > 20 µg/mL | > 20 µg/mL | > 20 µg/mL | > 20 µg/mL | > 20 µg/mL | > 20 µg/mL | > 20 µg/mL | > 20 µg/mL | > 20 µg/mL | 4.2 µg/mL | > 20 µg/mL |
| CC[C@H](C)C(=O)N[C@H]1CCCN1C(=O)/C=C/c1ccccc1 [ODORINE] | > 20 µg/mL | > 20 µg/mL | > 20 µg/mL | > 20 µg/mL | > 20 µg/mL | > 20 µg/mL | > 20 µg/mL | > 20 µg/mL | > 20 µg/mL | 6.4 µg/mL | > 20 µg/mL |
| CC(C)C(=O)N[C@H]1CCCN1C(=O)/C=C/c1ccccc1 [PIRIFERINE] | > 20 µg/mL | 10 µg/mL (≈ 34.9 µM) | > 20 µg/mL | > 20 µg/mL | > 20 µg/mL | > 20 µg/mL | > 20 µg/mL | > 20 µg/mL | > 20 µg/mL | 8.5 µg/mL | > 20 µg/mL |
| O=C(/C=C/c1ccccc1)NCCCCNC(=O)c1ccccc1 [PYRAMIDATINE] | > 20 µg/mL | > 20 µg/mL | > 20 µg/mL | > 20 µg/mL | > 20 µg/mL | > 20 µg/mL | > 20 µg/mL | > 20 µg/mL | > 20 µg/mL | > 20 µg/mL | > 20 µg/mL |
| CC[C@]1(O)C[C@@H]2CN(CCc3c([nH]c4ccccc34)[C@@](C(=O)OC)(c3cc4c(cc3OC)N(C)[C@H]3[C@@](O)(C(=O)OC)[C@H](OC(C)=O)[C@]5(CC)C=CCN6CC[C@]43[C@@H]65)C2)C1 [VINBLASTINE] | – | 2.6 µg/mL (≈ 3.21 µM) | – | – | – | – | – | 0.002 µg/mL (≈ 0.00247 µM) | – | – | – |
